The values below come from ChEMBL document CHEMBL5030531, “Synthetic Glycolipids as Molecular Vaccine Adjuvants: Mechanism of Action in Human Cells and In Vivo Activity” (J Med Chem, 2021).

Data set [1] has as its target T1, Toll-like receptor 4/MD-2 (Homo sapiens) (UniProt O00206+Q9Y6Y9). Kind of data set: Binding affinity to NTA sensor chip immobilized recombinant human TLR4/MD2 assessed as dissociation rate kinetics by surface plasmon resonance analysis. It counts as protein-complex assay. As to conditions: filed as agonist. The gist of the method:
(§1)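 Recombinant human TLR4/MD2 complex (20 μg/mL in 10 mM sodium acetate pH 4.0) amine-coupled to NTA chip after NiCl2 and EDC/NHS activation, ethanolamine-blocked. Analytes sonicated 15 min and diluted in PBS-P+ with 5% DMSO, injected over the series 4.34–69.50 μM or 5.34–85.50 μM. Regeneration 50 mM NaOH. Kinetics fitted to 1:1 model after solvent correction.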
A general note: In SPR one partner is held on a chip, and binding of the other changes the refractive index at the surface.

For data set [2], the system named is Mus musculus. Put plainly: Immuno-adjuvant activity in C57BL/6 mouse assessed as increase in levels of anti-ova total IgG in sera at 10 ug administered subcutaneously on day 1 and as booster dose on day 22 in presence of ovalbumin and […] by ELISA. It counts as functional, organism-based. As to conditions: dose 10.0 µg. The gist of the method: (§2)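 Female C57BL/6 mice (n = 8) given 50 μL s.c. in the flank of 500 μg endotoxin-depleted OVA mixed with 10 μg adjuvant in PBS. Booster on opposite flank day 22; OVA-only control group. Tail-vein sera taken days 21 and 41, serially diluted 1:100–1:12 800 and assayed by ELISA on OVA-coated plates (4 μg/mL). Detection with HRP anti-mouse IgG, TMB, A450.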
(ELISA stands for enzyme-linked immunosorbent assay.)

The subject of data set [3] is Macrophage. Kind of data set: Activation of TRIF dependent pathway in human THP-1 derived macrophages assessed as increase in RSAD2 expression measured after 6 hrs. It counts as tissue-based. An outline of the steps:
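RSAD2 mRNA in differentiated THP-1 macrophages after compound at 10 μM, measured by RT-qPCR (annealing 60 °C) with β-actin housekeeping gene. Expressed as ΔΔCt fold change versus untreated cells; n = 3, Wilcoxon test.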

The test system of data set [4] is HEK-Blue hTLR4. Put plainly: Activation of AP-1 in LPS-stimulated HEK-Blue hTLR4 cells assessed as increase in release of SEAP reporter protein level incubated for 18 hrs by QUANTI-blue assay. As to conditions: Homo sapiens, filed as activator. It counts as cell-based. An outline of the steps:
(§3)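 HEK-Blue hTLR4 cells (HEK293 with CD14, TLR4, MD-2 and NF-κB/AP-1-driven SEAP) in DMEM/10% FBS, seeded overnight (37 °C, 5% CO2), washed, then exposed to compound 0.1–25 μM in fresh medium for 18 h. SEAP in supernatant read with QUANTI-Blue substrate (0.5–4 h, RT) at OD 630 nm. Normalized to 100 ng/mL S. minnesota smooth LPS; mean percentage of three independent experiments.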

The test system of data set [5] is Macrophage. Kind of data set: Activation of TRIF dependent pathway in human THP-1 derived macrophages assessed as increase in IFNbeta mRNA expression measured 2 hrs post treatment by real-time PCR. On the technique in general: In qPCR the cycle at which signal appears reflects the starting amount.
Data set [6] concerns the target T1, Toll-like receptor 4/MD-2 (Homo sapiens). Kind of data set: Binding affinity to NTA sensor chip immobilized recombinant human TLR4/MD2 assessed as association rate constant by surface plasmon resonance analysis. Type of data set: protein-complex assay. To be noted: filed as agonist. An outline of the steps: as §1
Data set [7] has as its system Macrophage. Kind of data set: Induction of IL-1beta production in human THP-1 derived macrophages assessed as accumulation of IL-1beta precursor in cell lysates at 20 uM measured up to 18 hrs by ELISA. To be noted: time hrs <=18. Type of data set: functional, subcellular. The gist of the method: (§4)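 Differentiated THP-1 macrophages treated with compound at 20 μM (S-LPS, R-LPS 100 ng/mL; MPLA 1 μg/mL) for 3, 6 and 18 h. IL-1β measured by ELISA in both cell lysates and supernatants; n = 3, one-way ANOVA versus untreated.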

The test system of data set [8] is Mus musculus. Put plainly: Immuno-adjuvant activity in C57BL/6 mouse assessed as increase in levels of anti-ova total IgG in sera at 10 ug administered subcutaneously in presence of ovalbumin and measured 21 days post immunization by ELISA. As to conditions: dose 10.0 µg, time 21.0 day. Type of data set: functional, organism-based. An outline of the steps:
as §2

Data set [9] deals with T1, Toll-like receptor 4/MD-2 (Homo sapiens). Put plainly: Binding affinity to NTA sensor chip immobilized recombinant human TLR4/MD2 assessed as maximum response by surface plasmon resonance analysis. It counts as protein-complex assay. As to conditions: filed as agonist. The gist of the method: as §1
Data set [10] concerns the target Toll-like receptor 4 (Homo sapiens) (UniProt O00206). Put plainly: Antagonist activity at human TLR4 in LPS-stimulated HEK-Blue hTLR4 cells assessed as inhibition of LPS-induced SEAP production at 0.1 to 25 uM incubated for 18 hrs by QUANTI-blue assay. To be noted: dose 0.1-25 µM.
Data set [11] has as its target Myeloid differentiation primary response protein MyD88 (Homo sapiens) (UniProt Q99836). Put plainly: Activation of MyD88 dependent pathway in human THP-1 derived macrophages assessed as increase in NF-kappaB p65 phosphorylation at 10 uM measured after 1 hr by immunoblotting analysis. Type of data set: tissue-based. As to conditions: Macrophage, filed as activator. The gist of the method:
(§5)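 PMA-differentiated THP-1 macrophages treated with compound at 10 μM (S-LPS 100 ng/mL, MPLA 1 μg/mL as references) and harvested at set times. RIPA lysates with protease/phosphatase inhibitors separated by SDS-PAGE, transferred to PVDF and probed for phospho-p65 (Ser536) and phospho-p38 (Thr180/Tyr182) with β-actin as loading control. Detection by chemiluminescence, densitometry; representative of at least two experiments.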

A short description of data set [12]: Toxicity in C57BL/6 […] assessed as local response at injection site at 10 ug observed daily for 7 days. As to conditions: mouse, in vivo, 168 h; dose 10 µg, time 7 day. The gist of the method: (§6)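 Six-week-old female C57BL/6 mice were injected subcutaneously in the flank with 10 μg adjuvant in 50 μL PBS. Mice were monitored and weighed daily for 7 days, with injection-site response and alertness noted. Group size is n = 3 per treatment in the methods and n = 4 in the figure legend.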

The target in data set [13] is T2, Nuclear factor NF-kappa-B complex (Homo sapiens) (UniProt Q00653+P19838+Q04206). Put plainly: Activation of NF-kappaB in LPS-stimulated HEK-Blue hTLR4 cells assessed as increase in release of SEAP reporter protein level incubated for 18 hrs by QUANTI-blue assay. To be noted: filed as activator. It counts as cell-based. The gist of the method: as §3
Data set [14] addresses Myeloid differentiation primary response protein MyD88 (Homo sapiens) (UniProt Q99836). Put plainly: Activation of MyD88 dependent pathway in human THP-1 derived macrophages assessed as increase in IL-1 beta secretion measured after 18 hrs by ELISA. To be noted: Macrophage, filed as activator. The gist of the method:
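THP-1 cells differentiated with PMA 25 ng/mL for 72 h, then rested 24 h in fresh medium before stimulation with compound (range 0.1–1 to 10–25 μM) in RPMI/10% FBS for 18 h. S-LPS and MPLA used as references. TNFα, IL-1β, IL-6 in supernatants quantified by sandwich ELISA at 450 nm (570 nm correction).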

The nature of data set [15]: Toxicity in C57BL/6 […] assessed as state of alertness at 10 ug observed daily for 7 days. To be noted: mouse, in vivo, 168 h; dose 10 µg, time 7 day. An outline of the steps:
as §6

Data set [16] addresses Toll-like receptor 2 (Homo sapiens) (UniProt O60603). Kind of data set: Agonist activity human TLR2 in PAM2CSK4 stimulated HEK-Blue hTLR2 cells at 0.1 to 25 uM incubated for 18 hrs by QUANTI-blue assay. It counts as cell-based. To be noted: dose 0.1-25 µM. The gist of the method: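 HEK-Blue hTLR2 cells exposed 18 h to compound (0.1–25 μM); SEAP in supernatant by QUANTI-Blue at OD 630 nm. Values normalized to PAM2CSK4 (10 ng/mL, 18 h) and expressed as mean percentage of three independent experiments.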

Data set [17] concerns Macrophage. Put plainly: Activation of TRIF dependent pathway in human THP-1 derived macrophages assessed as increase in IRF3 phosphorylation at 10 uM measured up to 3 hrs by immunoblotting analysis. As to conditions: time hrs <=3. Type of data set: tissue-based. An outline of the steps: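 Differentiated THP-1 macrophages exposed to compound at 10 μM, alongside S-LPS and R-LPS (100 ng/mL each) and MPLA (1 μg/mL), and collected over a time course. Lysates were immunoblotted for phospho-IRF3 (Ser386) with β-actin as loading control and detected by chemiluminescence.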

The nature of data set [18]: Toxicity in C57BL/6 […] assessed as effect on body weight at 10 ug measured daily for 7 days. As to conditions: mouse, in vivo, 168 h; dose 10 µg, time 7 day. The gist of the method:
as §6

The target of data set [19] is Toll-like receptor 4 (Homo sapiens) (UniProt O00206). Kind of data set: Activation of human TLR4 in IL-1beta stimulated HEK-Blue Null cells assessed as NF-kappaB activation at 0.1 to 25 uM incubated for 18 hrs by QUANTI- blue assay. As to conditions: dose 0.1-25 µM. It counts as tissue-based. An outline of the steps:
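HEK-Blue Null cells, which carry the SEAP reporter but lack LPS receptors, were given compound (0.1–25 μM) for 18 h. SEAP was read by QUANTI-Blue at OD 630 nm and normalized to 100 ng/mL human IL-1β as positive control. Results are the mean percentage of three independent experiments.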

Data set [20] has as its target Myeloid differentiation primary response protein MyD88 (Homo sapiens) (UniProt Q99836). Put plainly: Activation of MyD88 dependent pathway in human THP-1 derived macrophages assessed as increase in MAPK p38 phosphorylation at 10 uM measured after 1 hr by immunoblotting analysis. It counts as tissue-based. As to conditions: Macrophage, filed as activator. An outline of the steps:
as §5

Data set [21] relates to Macrophage. Put plainly: Induction of IL-1beta production in human THP-1 derived macrophages assessed as secretion of IL-1beta mature form in supernatant at 20 uM measured up to 18 hrs by ELISA. Type of data set: functional, tissue-based. To be noted: time hrs <=18. An outline of the steps:
as §4

Data set [22] concerns the target T2, Nuclear factor NF-kappa-B complex (Homo sapiens). Put plainly: Activation of NF-kappaB in LPS-stimulated HEK-Blue hTLR4 cells assessed as increase in release of SEAP reporter protein level at 0.1 to 25 uM incubated for 18 hrs by QUANTI-blue assay. Type of data set: cell-based. To be noted: dose 0.1-25 µM. The gist of the method: as §3
For data set [23], the system named is HEK-Blue hTLR4. Put plainly: Activation of AP-1 in LPS-stimulated HEK-Blue hTLR4 cells assessed as increase in release of SEAP reporter protein level at 0.1 to 25 uM incubated for 18 hrs by QUANTI-blue assay. As to conditions: Homo sapiens, dose 0.1-25 µM. Type of data set: cell-based. An outline of the steps:
as §3

Active and inactive are the calls of the source. No cut-off for these calls is given here.

Chain of Myeloid differentiation primary response protein MyD88 (Homo sapiens) (Q99836 whole entry): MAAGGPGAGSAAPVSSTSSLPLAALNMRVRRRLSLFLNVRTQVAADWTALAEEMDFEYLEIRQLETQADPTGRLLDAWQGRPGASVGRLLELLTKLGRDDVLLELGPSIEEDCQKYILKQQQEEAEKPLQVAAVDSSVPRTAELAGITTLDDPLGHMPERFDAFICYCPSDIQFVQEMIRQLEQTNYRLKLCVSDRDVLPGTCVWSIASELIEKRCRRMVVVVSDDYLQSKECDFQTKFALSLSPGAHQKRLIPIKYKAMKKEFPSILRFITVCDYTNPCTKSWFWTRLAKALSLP
Chain of Toll-like receptor 4 (Homo sapiens) (O00206 whole entry): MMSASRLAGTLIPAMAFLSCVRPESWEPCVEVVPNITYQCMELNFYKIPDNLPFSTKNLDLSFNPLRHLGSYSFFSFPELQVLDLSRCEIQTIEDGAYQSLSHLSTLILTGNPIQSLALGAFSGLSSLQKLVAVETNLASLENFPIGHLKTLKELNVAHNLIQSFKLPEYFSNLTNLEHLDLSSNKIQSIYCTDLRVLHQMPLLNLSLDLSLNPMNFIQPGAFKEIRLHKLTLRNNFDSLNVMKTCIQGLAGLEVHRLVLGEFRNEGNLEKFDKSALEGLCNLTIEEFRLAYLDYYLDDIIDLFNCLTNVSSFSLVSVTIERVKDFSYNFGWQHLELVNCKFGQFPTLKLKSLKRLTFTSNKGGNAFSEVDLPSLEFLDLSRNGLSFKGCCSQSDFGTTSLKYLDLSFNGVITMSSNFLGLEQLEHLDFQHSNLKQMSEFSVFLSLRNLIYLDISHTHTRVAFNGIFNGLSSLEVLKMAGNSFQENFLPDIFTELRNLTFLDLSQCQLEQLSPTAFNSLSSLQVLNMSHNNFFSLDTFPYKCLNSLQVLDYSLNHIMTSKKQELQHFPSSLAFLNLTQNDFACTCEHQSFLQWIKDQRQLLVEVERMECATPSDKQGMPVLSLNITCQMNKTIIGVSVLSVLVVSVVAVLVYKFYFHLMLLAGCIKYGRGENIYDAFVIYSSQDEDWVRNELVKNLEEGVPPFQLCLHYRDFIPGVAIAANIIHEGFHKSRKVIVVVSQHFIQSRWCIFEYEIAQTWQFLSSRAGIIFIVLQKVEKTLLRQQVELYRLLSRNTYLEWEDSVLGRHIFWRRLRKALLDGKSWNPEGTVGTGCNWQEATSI
T2 sequence (P19838 whole entry, looked up): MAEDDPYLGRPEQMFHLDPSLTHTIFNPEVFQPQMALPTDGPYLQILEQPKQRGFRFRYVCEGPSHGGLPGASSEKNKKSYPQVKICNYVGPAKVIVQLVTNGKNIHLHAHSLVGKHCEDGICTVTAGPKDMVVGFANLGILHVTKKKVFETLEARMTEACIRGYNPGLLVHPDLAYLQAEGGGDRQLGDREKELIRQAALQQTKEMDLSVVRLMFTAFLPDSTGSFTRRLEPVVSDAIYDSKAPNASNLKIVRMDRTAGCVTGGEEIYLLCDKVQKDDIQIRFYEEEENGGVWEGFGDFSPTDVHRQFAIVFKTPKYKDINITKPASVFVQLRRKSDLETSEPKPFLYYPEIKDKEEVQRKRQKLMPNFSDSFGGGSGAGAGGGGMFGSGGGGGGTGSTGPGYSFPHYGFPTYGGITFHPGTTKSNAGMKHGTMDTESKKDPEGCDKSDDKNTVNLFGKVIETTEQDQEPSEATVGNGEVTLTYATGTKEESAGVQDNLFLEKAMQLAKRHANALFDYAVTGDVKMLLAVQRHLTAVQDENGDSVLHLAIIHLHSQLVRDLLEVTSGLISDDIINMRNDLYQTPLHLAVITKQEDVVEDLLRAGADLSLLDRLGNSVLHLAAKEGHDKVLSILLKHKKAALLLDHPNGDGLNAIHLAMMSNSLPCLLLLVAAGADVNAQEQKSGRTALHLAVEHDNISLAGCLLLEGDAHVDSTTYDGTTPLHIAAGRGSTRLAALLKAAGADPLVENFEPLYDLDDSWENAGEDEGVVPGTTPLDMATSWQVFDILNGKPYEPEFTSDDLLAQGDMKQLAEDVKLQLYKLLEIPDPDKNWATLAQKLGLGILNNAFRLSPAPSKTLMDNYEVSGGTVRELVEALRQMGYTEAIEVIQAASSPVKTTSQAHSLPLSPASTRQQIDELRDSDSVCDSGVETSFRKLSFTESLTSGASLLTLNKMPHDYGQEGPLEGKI
T2 sequence (Q00653 whole entry, looked up): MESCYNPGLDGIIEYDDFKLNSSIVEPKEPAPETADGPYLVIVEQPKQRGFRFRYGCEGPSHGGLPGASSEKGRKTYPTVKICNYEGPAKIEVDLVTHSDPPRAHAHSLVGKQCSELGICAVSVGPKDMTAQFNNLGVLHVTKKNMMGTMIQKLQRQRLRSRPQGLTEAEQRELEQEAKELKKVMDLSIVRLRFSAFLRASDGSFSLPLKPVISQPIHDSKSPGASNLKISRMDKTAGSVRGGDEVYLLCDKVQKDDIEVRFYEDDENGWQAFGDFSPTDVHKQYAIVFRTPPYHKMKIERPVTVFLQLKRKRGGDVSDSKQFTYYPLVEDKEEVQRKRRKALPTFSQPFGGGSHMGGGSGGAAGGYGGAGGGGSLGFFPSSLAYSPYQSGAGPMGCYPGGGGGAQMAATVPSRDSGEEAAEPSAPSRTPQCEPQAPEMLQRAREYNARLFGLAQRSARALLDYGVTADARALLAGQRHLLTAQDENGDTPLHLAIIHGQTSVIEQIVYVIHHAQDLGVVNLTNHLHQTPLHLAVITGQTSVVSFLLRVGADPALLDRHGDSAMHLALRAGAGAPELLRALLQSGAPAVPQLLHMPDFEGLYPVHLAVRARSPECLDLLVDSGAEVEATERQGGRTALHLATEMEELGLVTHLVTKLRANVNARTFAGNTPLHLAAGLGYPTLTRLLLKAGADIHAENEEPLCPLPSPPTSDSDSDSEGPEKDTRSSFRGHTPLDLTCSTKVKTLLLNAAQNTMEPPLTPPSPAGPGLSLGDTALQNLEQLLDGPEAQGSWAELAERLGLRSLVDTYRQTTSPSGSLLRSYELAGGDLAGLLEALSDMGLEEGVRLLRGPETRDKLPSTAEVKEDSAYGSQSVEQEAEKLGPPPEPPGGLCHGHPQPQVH
T2 sequence (Q04206 whole entry, looked up): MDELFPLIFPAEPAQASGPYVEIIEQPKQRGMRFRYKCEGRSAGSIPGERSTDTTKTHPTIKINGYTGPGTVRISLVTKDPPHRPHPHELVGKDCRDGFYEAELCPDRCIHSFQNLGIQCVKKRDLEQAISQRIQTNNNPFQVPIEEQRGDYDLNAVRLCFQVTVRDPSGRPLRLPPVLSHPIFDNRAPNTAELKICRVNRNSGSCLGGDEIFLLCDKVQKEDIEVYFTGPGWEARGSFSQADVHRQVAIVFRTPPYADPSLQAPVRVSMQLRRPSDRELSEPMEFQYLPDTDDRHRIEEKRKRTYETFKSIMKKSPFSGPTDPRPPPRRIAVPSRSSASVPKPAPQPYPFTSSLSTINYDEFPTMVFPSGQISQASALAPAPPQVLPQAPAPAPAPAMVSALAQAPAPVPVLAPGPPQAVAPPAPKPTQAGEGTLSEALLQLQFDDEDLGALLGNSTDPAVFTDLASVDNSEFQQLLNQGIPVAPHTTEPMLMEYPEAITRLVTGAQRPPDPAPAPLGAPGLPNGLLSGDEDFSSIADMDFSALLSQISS
Chain of Toll-like receptor 2 (Homo sapiens) (O60603 whole entry): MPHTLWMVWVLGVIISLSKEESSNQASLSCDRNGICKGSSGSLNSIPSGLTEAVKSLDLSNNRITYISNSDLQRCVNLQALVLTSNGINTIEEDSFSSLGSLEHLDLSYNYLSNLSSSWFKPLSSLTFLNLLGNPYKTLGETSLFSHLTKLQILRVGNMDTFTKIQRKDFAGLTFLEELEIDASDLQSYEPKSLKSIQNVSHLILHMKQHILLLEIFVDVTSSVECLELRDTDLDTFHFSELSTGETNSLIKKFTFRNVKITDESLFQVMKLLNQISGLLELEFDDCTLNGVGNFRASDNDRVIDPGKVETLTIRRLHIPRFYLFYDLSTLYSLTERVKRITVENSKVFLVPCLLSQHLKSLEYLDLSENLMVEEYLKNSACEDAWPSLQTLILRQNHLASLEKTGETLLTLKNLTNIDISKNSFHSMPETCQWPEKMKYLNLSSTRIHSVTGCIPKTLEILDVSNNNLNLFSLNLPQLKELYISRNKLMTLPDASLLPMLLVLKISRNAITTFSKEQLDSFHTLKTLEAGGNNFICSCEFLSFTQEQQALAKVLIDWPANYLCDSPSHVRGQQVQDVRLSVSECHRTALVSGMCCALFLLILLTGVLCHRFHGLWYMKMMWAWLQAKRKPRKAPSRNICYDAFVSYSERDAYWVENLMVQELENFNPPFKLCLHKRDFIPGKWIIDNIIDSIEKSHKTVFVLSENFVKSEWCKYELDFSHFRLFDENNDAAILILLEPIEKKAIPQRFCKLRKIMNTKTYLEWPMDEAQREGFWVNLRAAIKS

`CCCCCCCCCCCCCC(=O)N[C@H]1[C@@H](OP(=O)([O-])[O-])O[C@H](CO)[C@@H](OC(=O)CCCCCCCCCCCCC)[C@@H]1OC(=O)CCCCCCCCCCCCC.[Na+].[Na+]`: the Kdiss in [1] is 7.09 10^-4/s. Also, the outcome (with Mus musculus [2]; with Macrophage [7]; in the data set on Mus musculus [8]; in data set [11]; in data set [20]) was Active. Also, the result (with Macrophage [3]; in the data set with Macrophage [5]; in data set [10]; in [16]; in the data set on Macrophage [17]; in [19]) was inactive. The outcome with Macrophage [21] was inactive. For the same molecule, the Activity result with HEK-Blue hTLR4 [4] is “Dose-Dependent Effect”; in data set [12], “Non-Toxic”; in data set [13], “Dose-Dependent Effect”; in data set [14], “Dose-Dependent Effect”; in data set [15], “Non-Toxic”; in data set [18] it was “Non-Toxic”. The Ka in data set [6] is 3.84 10^3(1/Ms). For the same molecule, the Rmax in data set [9] is 8.15 RU.
As to `CCCCCCCCCCCCCC(=O)N[C@H]1[C@@H](OP(=O)(O)O)O[C@H](COP(=O)(O)O)[C@@H](OC(=O)CCCCCCCCCCCCC)[C@@H]1OC(=O)CCCCCCCCCCCCC`, the result (in data set [22]; in data set [10]; in the data set on HEK-Blue hTLR4 [23]) was inactive.
